# LMPTP block – blocks human LMPTP phosphatase; P24666; recombinant LMPTP-A, OMFP fluorogenic substrate, fluorescence intensity; inhibition, % at 20 µM; 0.22% of 360,000 active; AID 651560;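 active = compounds that cut the enzyme signal by at least half of the control window in the single-dose screen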;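 note: plate controls were DMSO wells with enzyme plus substrate for no effect and substrate without enzyme for full effect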
#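 Buffer or medium: Bis-Tris pH 6.0, DTT, detergent; Assay system: LMPTP-A enzyme; Quantity: 0.625 nM enzyme; Detection: endpoint fluorescence intensity; Times: 50 min dark incubation at room temperature; Controls: substrate-only low control, DMSO enzyme-plus-substrate high control; Doses: single 20 µM dose; Read-out: percent inhibition versus substrate-only and uninhibited controls; Reagent: 400 µM OMFP.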
# STEP inh – blocks human striatal-enriched tyrosine phosphatase. P54829. recombinant STEP, OMFP fluorogenic substrate, fluorescence. inhibition, % at 20 µM. 0.25% of 360,000 active. AID 588621;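 active = inhibition at 20 µM, scaled per plate between control wells, above about 37%, limit read from the data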;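 note: 0% = DMSO with enzyme and substrate and 100% = substrate only without enzyme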
#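 Measure: Control-normalized % inhibition with plate pattern correction | Test system: STEP phosphatase, cell-free reaction | Medium: pH 6.0 Bis-Tris with DTT and Tween 20 | Technique: Fluorescence, 480/540 nm | Times: Reaction 20 min, ambient temperature | Doses: Single compound dose of 20 µM, 1% DMSO final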
# SUMO1 PPI mod – modulators of human SUMO1-mediated protein-protein interactions; P63165; SUMO1 binding to a labelled peptide, TR-FRET, 1 h; inhibition, % at 20 µM; 0.33% of 360,000 active; AID 602429; in the data active = inhibition above about 37%
# DNMT1 block – DNMT1 (human) enzyme inhibition; P26358; DNMT1 molecular beacon, Hinp1I cleavage, fluorescence; 0.83% of 360,000 active; inhibition (reported as % activation of signal), % at 10 µM; in the data active = inhibition above about 50%
# HKDC1 inhibitor – inhibitors of human hexokinase HKDC1 | Q2TB90 | recombinant HKDC1, G6PDH/diaphorase resazurin coupled fluorescence | inhibition, % at 20 µM | 0.16% of 340,000 active;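 active = inhibition above about 35% when tested at 20 µM, limit read from the data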;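 note: plate controls were DMSO wells with enzyme for no effect and DMSO wells lacking enzyme for full effect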
# Target sequence (Q2TB90 whole entry, looked up): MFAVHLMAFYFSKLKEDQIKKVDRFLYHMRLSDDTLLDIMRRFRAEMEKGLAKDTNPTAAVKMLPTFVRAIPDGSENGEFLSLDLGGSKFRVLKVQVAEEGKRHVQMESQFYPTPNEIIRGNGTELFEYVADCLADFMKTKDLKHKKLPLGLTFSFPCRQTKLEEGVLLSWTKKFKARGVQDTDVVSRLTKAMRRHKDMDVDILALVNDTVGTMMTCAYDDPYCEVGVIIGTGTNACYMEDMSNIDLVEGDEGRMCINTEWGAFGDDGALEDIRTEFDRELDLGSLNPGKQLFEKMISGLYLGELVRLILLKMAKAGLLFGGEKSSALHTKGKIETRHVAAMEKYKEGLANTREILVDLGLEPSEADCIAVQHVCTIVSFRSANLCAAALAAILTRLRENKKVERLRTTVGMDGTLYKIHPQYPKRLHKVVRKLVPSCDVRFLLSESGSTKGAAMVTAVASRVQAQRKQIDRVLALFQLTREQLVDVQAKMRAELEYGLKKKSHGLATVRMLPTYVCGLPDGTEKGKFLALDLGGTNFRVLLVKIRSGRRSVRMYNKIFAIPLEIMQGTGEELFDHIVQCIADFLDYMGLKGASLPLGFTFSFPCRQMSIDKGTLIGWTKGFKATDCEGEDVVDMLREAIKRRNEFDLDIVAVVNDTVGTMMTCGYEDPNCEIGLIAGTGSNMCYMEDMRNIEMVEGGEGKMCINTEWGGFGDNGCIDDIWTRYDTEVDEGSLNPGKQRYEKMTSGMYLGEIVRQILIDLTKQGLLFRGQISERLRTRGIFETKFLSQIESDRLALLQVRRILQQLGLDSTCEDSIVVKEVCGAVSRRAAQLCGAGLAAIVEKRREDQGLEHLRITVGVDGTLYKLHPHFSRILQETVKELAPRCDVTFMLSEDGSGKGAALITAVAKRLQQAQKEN
#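 Assay system – recombinant HKDC1 (HK5) hexokinase enzyme, produced in-house · Input – HKDC1 at 5 µg/mL · Reagent – glucose plus 1 mM ATP as hexokinase substrates · Timing – 90 min reaction incubation at room temperature, dark · Measured by – G6PDH/diaphorase-coupled fluorescence, 1 mM NADP, 100 µM resazurin, 525/613 nm · Benchmarks – DMSO-enzyme wells negative, buffer-substituted wells positive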
# Scp1 inh – inhibitors of human Scp-1 phosphatase. Q9GZU7. Recombinant Scp1, phosphopeptide, malachite green phosphate absorbance. inhibition, % at 20 µM. 0.88% of 340,000 active. AID 493091;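 active = inhibition above about 50% at 20 µM, limit read from the data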;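 note: plate controls were DMSO wells with enzyme for no effect and wells lacking enzyme for full effect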
#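 Material: truncated SCP-1 phosphatase (76-261aa) / Buffer or medium: 50 mM Tris acetate pH 5.5, 0.005% Tween-20, 10 mM MgCl2 / Compound dosing: one concentration, 20 µM, with 1.0% DMSO / Incubation: 45 min room-temperature reaction, 5 min colour, 30 min stabiliser / Detection: colorimetric free-phosphate detection, absorbance 630 nm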
# Beacon interf DR – counter-screen for DNMT1 inhibitors: spectral interference, dose response | shares compounds with DNMT1 block | molecular beacon fluorescence | IC50, µM | 200 tested, under 10 active; call rule not given here
# DNMT1 confirm – DNMT1 inhibition confirmation, single concentration; DNMT1 molecular beacon HinP1I cleavage, fluorescence; AID 602385; shares compounds with DNMT1 block; 8% of 2,300 active; inhibition, % at 10 µM;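 active = average inhibition of at least 30% in the single-concentration confirmation test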
# Beacon interf – beacon fluorescence artifact counter-screen; shares compounds with DNMT1 block; AID 602387; 1% of 2,300 active; DNMT1 molecular beacon spectral interference counterscreen, fluorescence 485/520; activation (fluorescence interference), % at 10 µM;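 active = activation of at least 30% at 10 µM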;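 note: DNMT1 catalytic domain with a HinP1I cleavage step and a FAM/dabcyl DNA beacon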
# * = called active by the depositor; / = no result given; ! = not confirmed by another sample. Only some compounds are listed: those with a hit (about 1.8% of all), similar ones and a draw of the others.
SMILES,LMPTP block,STEP inh,SUMO1 PPI mod,DNMT1 block,HKDC1 inhibitor,Scp1 inh,DNMT1 confirm,Beacon interf,others
c1ccc(Cn2c(SCc3nc4ccccc4s3)nnc2-c2ccco2)cc1,36.7,10.9,36.5,103.5*,6.1,25.7,1.1,6.0,
CCOC(=O)c1cc(-c2ccc(C)cc2)n(CC(=O)NCc2ccco2)c1C,-1.4,0.6,0.3,50.1*,-4.7,-14.0,-1.1,2.5,
Cn1c(=O)c(Nc2ccc(O)cc2)c2c3c(cccc31)C(=O)c1ccccc1-2,6.5,7.9,-8.9,61.5*,1.3,31.9,11.6,8.2,
Cc1ccc(N=C2NC(=O)/C(=C\c3cccs3)S2)cc1C,1.2,-1.0,-7.0,-1.5,3.5,15.9,/,/,
O=C(O)c1cccc(-n2cccc2/C=C2\NC(=O)N(Cc3ccc(F)cc3)C2=O)c1,3.6,6.1,1.8,107.2*,0.0,45.8,15.7,3.0,
O=C(Nc1ccc2nc(-c3cccs3)[nH]c2c1)c1cccs1,0.3,1.8,4.3,-2.0,6.4,0.0,/,/,
Cc1nc(C)c(C(=O)Nc2ncc([N+](=O)[O-])s2)o1,2.5,-0.1,-6.5,69.2*,3.5,11.8,7.7,-2.0,
CCCN(C)C1CN(Cc2cn(Cc3ccc(C)cc3)nn2)S(=O)(=O)C1 (centres undefined),-2.5,/,6.4,/,/,/,/,/,
CCCS(=O)(=O)NC(=O)C1(C)CCCN(C(=O)c2cc(F)ccc2C)C1 (centres undefined),-2.2,0.0,-0.2,0.5,/,/,/,/,
Cc1cnn(-c2cc(N/N=C/c3ccccc3F)ncn2)c1,-1.5,-0.1,-1.6,56.3*,-5.5,1.0,2.6,-3.2,
Cc1sc2nc(SCC(=O)NCCCO)n(-c3ccccc3)c(=O)c2c1C,-2.3,-1.4,2.1,0.7,-0.6,-2.2,/,/,
O=C(O)C(c1ccccc1)N1C(=O)/C(=C\c2ccc(-c3ccccc3Cl)o2)SC1=S (centres undefined),76.9*,44.8*,91.9*,98.3*,17.8,35.2,69.4*,0.3,Beacon interf DR=34.4*
O=C(CSc1cccc[n+]1[O-])Nc1cc([N+](=O)[O-])ccc1Cl,-1.8,-2.3,-23.3,6.3,-8.4,-3.0,/,/,
Cc1[nH]n(C(N)=S)c(=O)c1N=Nc1cccc([N+](=O)[O-])c1C,-1.1,3.0,-28.6,-11.5,-27.3,-3.5,/,/,
C[C@H](NC(=O)c1ccco1)C(=O)Nc1nc(-c2ccccn2)cs1,-2.0,0.6,10.4,77.0*,0.3,-10.4,7.5,4.3,
CC(=O)N1CCc2cc(C(=O)CN3CCN(c4ccccc4F)CC3)ccc21,1.5,-0.2,-1.5,-3.2,-0.6,-9.2,/,/,
Cc1cc2nc(CN(C)C(=O)C3CCC(=O)N(C4CCCC4)C3)[nH]c2cc1C (centres undefined),35.0,-0.5,4.3,73.1*,/,/,0.4,4.4,
COc1ccc(NC(=O)CN(C)C(=O)c2cccc(-n3cccc3)c2)cc1,6.2,5.9,18.9,83.1*,/,/,8.4,-0.4,
Cc1ccc(C(=O)Nc2cccc(C(F)(F)F)c2)cc1NC(=O)c1cnnc2ccccc12,2.4,4.8,2.8,55.4*!,-3.0,0.6,2.7,-0.8,
Cc1nc2sccn2c(=O)c1CCN1CCC(=C(c2ccc(F)cc2)c2ccc(F)cc2)CC1,6.3,-0.7,1.7,59.2*,1.3,-3.8,-0.9,1.2,
Cc1cc2cc(CNC(=O)c3cccc([N+](=O)[O-])c3)ccc2n1C,0.1,2.2,-23.7,-1.8,-3.0,-9.2,/,/,
N#Cc1cccc(NC(=O)CSc2ccccc2)c1,-2.4,-2.5,0.2,5.5,7.3,1.5,/,/,
O=C(CSc1nnnn1-c1ccccc1)Nc1nsc(-c2ccccc2)n1,-0.1,0.1,1.0,-0.9,-8.3,0.8,/,/,
CN(C)CCNc1ncnc2c1ncn2[C@H]1CN(CCc2ccccc2)C[C@@H](CO)O1,-2.8,2.4,-1.5,0.3,/,/,/,/,
Cc1cc(F)ccc1-c1cc(C(=O)NC2CCCCC2)[nH]n1,-0.4,1.8,4.0,-0.1,/,/,/,/,
SMILES,LMPTP block,STEP inh,SUMO1 PPI mod,DNMT1 block,HKDC1 inhibitor,Scp1 inh,DNMT1 confirm,Beacon interf,others
C[C@H](OC(=O)NCc1ccc(C(F)(F)F)cc1)[C@@H]1O[C@@]2(C)CCC[C@@H]1O2,-0.5,-2.4,-0.9,5.0,-0.5,-6.5,/,/,
Cc1ccsc1C(=O)OC(C)C(=O)Nc1ccc(Cl)cn1 (centres undefined),0.8,-0.4,0.7,-1.7,11.6,-5.4,/,/,
O=C(Nc1ccccc1)Nc1ncc([N+](=O)[O-])s1,2.1,2.6,-28.6,-4.9,1.8,-8.7,/,/,
COCCn1c2nc(=O)n(-c3ccccc3)c(=O)c-2nc2ccccc21,-4.7,-78.8,-27.7,98.9*,/,/,45.6*,71.9*,
CC1CCCCN1S(=O)(=O)c1ccc(S(=O)(=O)N2CCN(c3ccc(F)cc3)CC2)cc1 (centres undefined),-3.4,0.6,2.0,52.5*,-14.6,-4.0,3.1,3.2,
CC(C)COC(=O)N(C)C[C@@H]1OCc2cnnn2CCCC(=O)N([C@H](C)CO)C[C@@H]1C,-0.9,0.2,4.3,5.6,/,/,/,/,
Cc1ccc(C)c(N(Cc2cc3ccc(C)cc3[nH]c2=O)C(=O)c2ccco2)c1,0.1,1.1,2.0,141.9*,0.1,-4.3,2.8,1.5,
OC(c1ccc(-c2ccccc2)cc1)c1ncc(-c2ccc(F)cc2)[nH]1 (centres undefined),2.8,-0.7,3.3,0.3,/,/,/,/,
O=C1c2cc(CO)cc(O)c2C(=O)c2c(O[C@@H]3OC(CO)[C@@H](O)[C@@H](O)[C@@H]3O)cccc21 (some centres undefined),2.7,1.2,-33.2,2.9,9.2,9.5,/,/,
Cc1cc2cc(CNC(=O)Cc3ccc([N+](=O)[O-])cc3)ccc2n1C,16.8,0.6,-16.7,56.2*,-9.7,-6.2,1.2,7.9,
CN(C(=O)C1Cc2c(-c3ccccc3Oc3ccccc3)ccnc2O1)c1ccccc1 (centres undefined),8.9,-2.4,4.7,75.6*,/,/,3.6,10.4,
